Screens (PubChem)
Shown are actives, neighbours in structure and some others; about 2.6% of the full set was active somewhere.
ABCB6 inh 2 = inhibitors of human ABC transporter ABCB6; 0.19% of 360,000 active; Q9NP58; K562-ABCB6 porphyrin accumulation, flow cytometry, 1 h; hits give low values; AID 602162; fluorescence ratio to DMSO, % at 10 µM;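 active means fluorescence ratio to DMSO below 75%, the collection mean minus 3 SD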;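 further: signal is porphyrin accumulated inside mitochondria; 100% equals median channel fluorescence of DMSO control wells; lower ratio means ABCB6 inhibition with less porphyrin fluorescence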
Target sequence (Q9NP58 whole entry, looked up): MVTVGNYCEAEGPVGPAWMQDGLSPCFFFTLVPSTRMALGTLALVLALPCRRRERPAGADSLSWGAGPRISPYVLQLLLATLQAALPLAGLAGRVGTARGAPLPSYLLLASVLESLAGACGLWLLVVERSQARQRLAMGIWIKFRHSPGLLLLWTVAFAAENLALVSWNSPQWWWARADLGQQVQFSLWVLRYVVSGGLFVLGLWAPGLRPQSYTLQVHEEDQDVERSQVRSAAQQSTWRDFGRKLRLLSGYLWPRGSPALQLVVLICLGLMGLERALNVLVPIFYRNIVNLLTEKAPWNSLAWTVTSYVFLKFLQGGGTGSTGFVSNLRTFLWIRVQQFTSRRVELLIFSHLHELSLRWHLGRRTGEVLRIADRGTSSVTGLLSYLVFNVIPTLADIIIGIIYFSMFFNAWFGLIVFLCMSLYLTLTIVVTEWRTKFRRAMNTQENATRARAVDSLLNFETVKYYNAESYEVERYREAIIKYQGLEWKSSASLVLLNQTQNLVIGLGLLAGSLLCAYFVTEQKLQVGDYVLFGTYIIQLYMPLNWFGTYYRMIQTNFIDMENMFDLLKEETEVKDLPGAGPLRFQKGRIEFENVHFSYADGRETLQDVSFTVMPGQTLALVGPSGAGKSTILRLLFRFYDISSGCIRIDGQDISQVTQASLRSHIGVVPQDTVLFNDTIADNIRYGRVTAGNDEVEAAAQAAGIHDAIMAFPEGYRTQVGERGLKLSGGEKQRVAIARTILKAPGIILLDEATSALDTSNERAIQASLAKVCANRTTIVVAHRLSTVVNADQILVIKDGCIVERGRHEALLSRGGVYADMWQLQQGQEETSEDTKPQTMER
MC4R antag cAMP = antagonists of human melanocortin 4 receptor (MC4R); 0.48% of 360,000 active; MC4R-expressing cells, MTII-stimulated cAMP, LANCE TR-FRET; P32245; inhibition, % at 6.5 µM;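 active means inhibition above its plate's cutoff, the mean of tested wells on that plate plus 3 SD, cut at about 29% in these data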;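 further: 0% = Melanotan II alone and 100% = Melanotan II plus saturating MCL0020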
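system = U2OS cells with stable human MC4R expression | also added = Melanotan II challenge after compound preincubation | dosing = one concentration, 6.5 µM nominal | incubation = compound 30 min, challenge 1 h, detection 1 h | measured by = TR-FRET with Eu-cAMP and labeled anti-cAMP, 671 nm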
TbMetRS inhib = Trypanosoma brucei MetRS inhibition; purified T. brucei MetRS, ATP depletion, Kinase-Glo luminescence; inhibition, % at 11.9 µM; 0.4% of 360,000 active; AID 624268;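 active means inhibition above a per-plate cutoff of the control wells' mean inhibition plus 3 SD, cut at about 5.5% in these data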;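 further: 0% = DMSO wells median and 100% = median of wells with control inhibitor compound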
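Assay system: T. brucei methionyl-tRNA synthetase, purified | Medium: HEPES buffer with MgCl2, KCl, DTT, spermine, BSA, pyrophosphatase | Compound: 11.9 µM single point | Incubation: 15 min enzyme-compound preincubation, 2 h reaction, 10 min detection, 25 °C | Measured by: Kinase-Glo luciferase luminescence reporting remaining unconsumed ATP | Measure: % inhibition normalized to control-well medians | Replication: Singlicate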
hiPSC survival = hiPSC single-cell survival enhancement; ATPlite luminescence; 100% = ROCK inhibitor wells, 0% = DMSO; survival enhancement, % at 20 µM; 0.044% of 360,000 active; in the data active means survival enhancement above about 18%;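 further: cells exposed to compounds for 16 hours before the ATP read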
Exocytosis inh = blocks lytic granule exocytosis; TALL-104 LAMP-1 surface exposure, flow cytometry; cells stimulated with thapsigargin and PMA; inhibition, % at 10 µM; 0.66% of 360,000 active; AID 651702;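 active means inhibition above about 55%, limit read from the data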
MC4R ag barr = human MC4R agonism via beta-arrestin; 0.98% of 360,000 active; P32245; U2OS MC4R beta-arrestin complementation, luminescence; percent of melanotan II response, DMSO zero; AID 540308; activation, % at 8.9 µM;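 active means activation above a per-plate cutoff, the mean activation of sample wells on that plate plus 3 SD, cut at about 8% in these data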
Granule exo CP1 = blocks lytic granule exocytosis | inhibition, % at 10 µM | shares compounds with Exocytosis inh | 11% of 1,500 active | AID 651954 | TALL-104 cells, LAMP-1 externalization, flow cytometry; stimulated with PMA plus thapsigargin; in the data active means inhibition above about 60%;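 further: 0% = stimulated vehicle wells and 100% = unstimulated wells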
The depositor's hits bear a star; i = inactive; . = no result shown.

SMILES	ABCB6 inh 2	MC4R antag cAMP	TbMetRS inhib	hiPSC survival	Exocytosis inh	MC4R ag barr	Granule exo CP1
CCOc1ccc(CCNC(=O)CSc2cc(=O)n(C)c3ccccc23)cc1OCC	101.0	12.5	0.0	-2.8	-4.1	2.0	.
CC(C)C(NC(=O)c1ccc(C(C)(C)C)cc1)C(=O)NCc1ccccn1 (centres undefined)	94.0	7.7	-0.7	-3.8	-0.8	-0.8	.
COc1cc(C)c(CN2CCC(Cc3ccccc3)CC2)cc1C	98.0	-2.9	-0.8	0.6	55.6*	3.4	-12.5
CCOc1cc(/C=C2\SC(=Nc3ccccc3)N(c3ccccc3)C2=O)ccc1OCC(=O)O	93.0	-8.5	0.2	3.9	6.9	-1.9	.
COC(=O)c1ccc(NCc2c(O)ccc(O)c2Br)cc1Cl	100.0	-9.8	0.1	-1.1	98.4*	-2.5	79.7*
COc1ccc(C(=O)C2CCCN(C(=O)c3cccnc3OC)C2)cc1F (centres undefined)	101.0	16.8	0.6	0.6	76.7*	-1.6	-14.9
CN(C)CCC(=O)N1c2ccccc2Sc2ccc(C(F)(F)F)cc21	96.0	4.9	-0.3	-0.4	67.3*	-0.8	-13.3
O=C(CCCc1ccccc1)Nc1ccnn1C1CCN(Cc2ccccc2)CC1	99.0	6.2	-0.8	-0.3	63.9*	-1.6	-4.7
Cc1nc(C(=O)N2CCC(C)(C(=O)NS(=O)(=O)C3CC3)C2)c(C)o1 (centres undefined)	97.0	-1.1	1.2	3.2	-1.0	-0.5	.
CCOc1ccccc1NC(=O)CN1CCC(NC(=O)Nc2ccccc2)CC1	93.0	8.2	-0.3	-0.2	3.1	-0.4	.
COc1ccccc1CNC(=O)C(NS(=O)(=O)c1ccc2c(c1)OCCO2)C(C)C (centres undefined)	103.0	12.9	0.4	0.4	5.4	-1.8	.
Cn1c(=O)c2c(nc(N3CCN(c4ccccc4)CC3)n2CCCc2ccccc2)n(C)c1=O	106.0	8.3	0.0	-3.2	74.1*	-1.9	-3.4
O=c1c2ccccc2sn1-c1ccccc1	108.0	-7.4	-1.1	-2.9	99.4*	0.0	105.3*
O=C(COC(=O)c1ccc([N+](=O)[O-])o1)Nc1ccc(Br)cc1F	100.0	1.9	-0.3	-0.3	-0.3	-1.6	.
COc1cc2c(cc1OC)C(c1ccc(-c3ccc(Cl)c(Cl)c3)o1)=NCC2	94.0	-3.9	0.5	-4.6	93.6*	0.8	90.6*
COc1ccccc1OCCCCn1ncc2ccc(OC)c(OC)c2c1=O	96.0	5.6	-0.2	-0.6	77.6*	1.0	-12.0
CCOc1ccc(N(CC(=O)Nc2ccccc2OC)S(=O)(=O)c2ccccc2)cc1	101.0	-21.4	-0.3	-0.4	65.1*	-2.8	-13.6
Cc1[nH]c2ccccc2c1/C=C/c1nc2ccccc2c(=O)[nH]1	97.0	-8.3	-0.5	0.1	57.9*	1.8	36.4
CCN(CC)c1nc(C=Cc2ccc(N(C)C)cc2)c2nccnc2n1	i	22.3	-0.2	4.1	73.3*	0.1	9.7
COc1ccccc1C(=O)COC(=O)CN1C(=O)NC2(CCCC2)C1=O	96.0	11.0	-0.3	-0.3	14.4	-2.9	.
CCCCN(C(=O)CCC(=O)Nc1cc(C)on1)C(C(=O)NC1CCCC1)c1cccc(OC)c1 (centres undefined)	97.0	4.4	-0.6	0.1	-6.6	2.9	.
CCCCCCCN1CCC(=O)N([C@H](CO)CC(C)C)CC1	98.0	5.7	-0.5	-1.8	81.3*	-2.0	-13.3
CCc1ccccc1NC(=O)CSc1nnc(C2CC2)n1CC1CCCO1 (centres undefined)	88.0	12.3	-0.4	-0.6	-7.5	-2.0	.
CC(=O)c1cc(F)ccc1OCC(=O)N1CCCc2ccccc21	93.0	5.4	-0.4	-0.4	-8.0	-1.2	.
Cc1ccc(S(=O)(=O)CC(=O)N2CCN(c3cccc(C(F)(F)F)c3)CC2)cc1	96.0	13.2	0.0	-0.4	-1.0	-2.0	.
CCOc1ncccc1C(=O)OCC(=O)Nc1nnc(-c2ccccc2)o1	100.0	5.1	0.0	-0.5	8.6	-1.1	.
COc1ccc(Cl)cc1-c1cc(C(=O)NCc2ccc(C(F)(F)F)cc2)[nH]n1	99.0	7.6	-0.2	-0.2	86.4*	6.6	31.7
CN1CCN(c2ccc(CNC(=O)C3(C)Cc4c(-c5ccccc5)ccnc4O3)cc2)CC1 (centres undefined)	102.0	-6.5	0.7	-0.1	-1.9	-0.8	.
COc1ccc(-c2cc(C(=O)Nc3ccc(C)cc3)no2)cc1	100.0	14.7	0.7	-0.6	-4.1	0.9	.
COc1ccc(OC)c(NC(=O)c2cc(-c3cc(Cl)ccc3O)n[nH]2)c1	87.0	2.5	-1.6	2.9	89.6*	2.0	57.6
